A selection: hits, their analogues and other compounds. The true share with any hit is near 2.1%.
UCH37 DUB inh: blocks the human deubiquitinase UCH37 | 0.33% of 330,000 active | AID 588478 | purified proteasome/UCH37, Ub-AMC cleavage fluorescence | inhibition, % (concentration not given with the values);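 active = mean inhibition over replicate wells above about 20%, limit read from the data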
Target sequence (Q9Y5K5 whole entry, looked up): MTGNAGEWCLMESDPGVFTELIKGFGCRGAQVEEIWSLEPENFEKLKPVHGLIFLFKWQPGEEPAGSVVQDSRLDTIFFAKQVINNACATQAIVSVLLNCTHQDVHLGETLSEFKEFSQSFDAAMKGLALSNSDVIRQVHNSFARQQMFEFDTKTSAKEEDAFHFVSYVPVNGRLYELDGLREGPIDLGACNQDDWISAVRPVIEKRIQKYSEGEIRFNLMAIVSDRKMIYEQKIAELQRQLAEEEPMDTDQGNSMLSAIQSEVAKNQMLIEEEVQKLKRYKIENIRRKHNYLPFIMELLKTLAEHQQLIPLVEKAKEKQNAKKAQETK
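Test system – human UCH37 enzyme supplied as purified proteasome complex · Incubation – 30 min preincubation with enzyme, 25 min cleavage at room temperature · Detection – AMC fluorescence from Ub-AMC cleavage, excitation 355 nm, emission 460 nm · Benchmarks – no-proteasome wells (full inhibition) and compound-free wells (no inhibition)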
Efflux pump inh: inhibitors of Candida antifungal efflux pumps expressed in yeast; S. cerevisiae Candida pump triplex, Nile Red efflux; inhibition, % at 10 µM; 0.44% of 330,000 active; AID 485275;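 active = plate passing quality check with inhibition over a set limit, or well fluorescence over plate mean plus 4 SD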;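 also: Nile Red retained in pooled yeast measured as flow cytometry median fluorescence; higher means more Nile Red kept so more efflux inhibition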
ARNT TACC3 PPI: disruptors of human ARNT/TACC3 interaction. Q9Y6A5. AlphaScreen His-ARNT PAS-B/GST-TACC3 binding, luminescence; TACC3 fragment carries E629A point mutation. inhibition, % at 9.99 µM. 0.66% of 390,000 active. AID 623870;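 active = mean inhibition of replicates at least 50% and at least half of replicates each reaching 50%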
SUMO Mot1 rescue: inhibitors of SUMOylation pathway: yeast Mot1-301 growth rescue. 1% of 320,000 active. growth rescue, % at 18.8 µM. S. cerevisiae Mot1-301 growth rescue, ATP luminescence, 38.5C; percent above DMSO median, 100 means doubled;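 active = every valid replicate shows activation above 250% relative to neutral control wells; inactive = the rest, any valid replicate at or below 250%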
cardiac RTF act: cardiac RTF calcium sensitization. activation, % at 7.2 µM. 0.24% of 340,000 active. IANBD-labeled TnC RTF fluorescence at EC20 calcium; 0% EC20 calcium, 100% full calcium;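 active = activation above the mean over all tested compounds plus 3 SD, cut at about 30% in these data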;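 also: rise in fluorescence read as greater calcium sensitivity of cardiac thin filaments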
Cardiac RTF inh: cardiac RTF calcium desensitization. P19429+P45379. IANBD-labeled cardiac RTF, Ca2+ fluorescence. AID 493244. inhibition, % at 7.15 µM. 0.12% of 340,000 active;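 active = inhibition above the mean inhibition of all tested compounds plus 3 SD, cut at about 17% in these data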;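 also: assay run at fixed EC70 calcium of 1.6 mM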
Mot1 SUMO dose: SUMO pathway inhibitors in yeast Mot1-301 growth. shares compounds with SUMO Mot1 rescue. S. cerevisiae Mot1-301 galactose growth, ATP luminescence, 24 h; -100 = growth of slx-deleted rescue strain. growth activity, percent, % at 42 µM. 2,300 tested, under 10 active. AID 493004;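 active = Signal drops as the depositor expects, and the fitted half-maximal dose is no more than ten times the top valid tested dose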;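 also: more negative values mean stronger growth rescue toward the control strain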
Each line names hits and unclear results; the compound was inactive in the other large screens (follow-up assays come after a bar, where shown).

OCC[C@@H]1C[C@H](O)[C@@H](O)[C@]2(CCc3ccccc3CO2)O1	SUMO Mot1 rescue 751.2 (no result: UCH37 DUB inh) | Mot1 SUMO dose inactive
COc1ccc(C=NNC(=O)Nc2nonc2N)cc1	none (no result: Efflux pump inh, ARNT TACC3 PPI, SUMO Mot1 rescue, cardiac RTF act, Cardiac RTF inh)
COc1ccccc1-c1sc2cc3c(cc2c1-c1ccc2c(c1)OCO2)OCO3	none (no result: UCH37 DUB inh, ARNT TACC3 PPI)
O=C(NC1CCCCC1)c1ccc2snnc2c1	SUMO Mot1 rescue 529 | Mot1 SUMO dose inactive
Cn1cccc1C=Nn1c(-c2ccc(C(C)(C)C)cc2)n[nH]c1=S	none (no result: Efflux pump inh, ARNT TACC3 PPI, SUMO Mot1 rescue, cardiac RTF act, Cardiac RTF inh)
COc1ccccc1-c1sc2ccccc2c1-c1ccc2c(c1)OCO2	SUMO Mot1 rescue 998 (no result: UCH37 DUB inh) | Mot1 SUMO dose inactive
O=S1(=O)C=C(Sc2nnc(-c3ccccc3)o2)c2ccccc21	SUMO Mot1 rescue 917 (no result: ARNT TACC3 PPI) | Mot1 SUMO dose inactive
Cc1cc2nc(CCl)cc(=O)n2[nH]1	SUMO Mot1 rescue active | Mot1 SUMO dose inactive
CN(N=Cc1cc(Br)cc(Br)c1O)c1cccc(C(F)(F)F)n1	none (no result: Efflux pump inh, ARNT TACC3 PPI, SUMO Mot1 rescue, cardiac RTF act, Cardiac RTF inh)
O=C1OC(Cc2ccccn2)C(O)=C1C1=NCCCN1 (centres undefined)	SUMO Mot1 rescue 375 | Mot1 SUMO dose inactive
C=C(C)COc1ccc(-c2n[nH]c(C)c2Oc2ccccc2OC)c(O)c1	UCH37 DUB inh 35
CCOC(=O)Cc1cc(=O)[nH]c(N=C(NC(=O)c2ccccc2)Nc2ccccc2C(F)(F)F)n1	none (no result: Efflux pump inh, ARNT TACC3 PPI, SUMO Mot1 rescue, cardiac RTF act, Cardiac RTF inh)
COCC(=O)NNC(=O)c1ccccc1OC	SUMO Mot1 rescue 438 | Mot1 SUMO dose inactive
Cc1cc(C)c(S(=O)(=O)NC2CC(C)(C)NC(C)(C)C2)cc1C	none (no result: UCH37 DUB inh)
Cc1cc(C)nc(SC2=CS(=O)(=O)c3ccccc32)n1	none
CCOC(=O)C1CCCN(Cc2nc(CC3CC3)no2)C1 (centres undefined)	SUMO Mot1 rescue active
CCn1c(=N)n(CC(O)c2ccco2)c2ccccc21 (centres undefined)	none
COc1c(C)cc(S(=O)(=O)NC2CC(C)(C)NC(C)(C)C2)c(C)c1C	SUMO Mot1 rescue 687 | Mot1 SUMO dose inactive
Oc1oc(-c2ccccc2)nc1C=Nc1ccccc1	none
O=c1c2ccccc2ncn1Cc1ccc(Cl)cc1	SUMO Mot1 rescue 987 | Mot1 SUMO dose inactive
COCCN1C(=O)/C(=C/c2cc3c(cc2Br)OCO3)NC1=S	SUMO Mot1 rescue 602.9 | Mot1 SUMO dose inactive
Cc1ccc(N2C(=O)C3C(C2=O)C(C(=O)c2ccc(Cl)cc2)N2CCCC32)cc1 (centres undefined)	none
C#CCOCCOCCOCCNc1nc(N2CCN(C(=O)CCCCCCCCCCNC(=O)[C@H]([C@@H](C)CC)n3cc(CCCCN=C(N)N)nn3)CC2)nc(N2CCN(C(=O)CCCCCCCCCCNC(=O)[C@H](CCCCN)n3cc(C[C@@H](C)CC)nn3)CC2)n1	Efflux pump inh 85 (no result: UCH37 DUB inh, ARNT TACC3 PPI, cardiac RTF act, Cardiac RTF inh)
CN(C)S(=O)(=O)c1cc(NC(=O)CSc2nn(-c3ccc(Cl)cc3)c(=S)s2)ccc1Cl	SUMO Mot1 rescue 555.2 | Mot1 SUMO dose inactive
COc1cccc2cc(C(=O)Nc3ccccc3C)c(=NO)oc12	none (no result: Efflux pump inh, ARNT TACC3 PPI, SUMO Mot1 rescue, cardiac RTF act, Cardiac RTF inh)
Cc1cccc(CS(=O)(=O)Cc2ccc(C(=O)NCC3CCCO3)o2)c1 (centres undefined)	SUMO Mot1 rescue 667 | Mot1 SUMO dose inactive
O=S(=O)(NN=Cc1ccccc1F)c1ccccc1	none (no result: Efflux pump inh, ARNT TACC3 PPI, SUMO Mot1 rescue, cardiac RTF act, Cardiac RTF inh)
CC(=O)Nc1ccc(-c2csc(NC(=O)C3CC(=O)N(c4ccc5c(c4)OCCO5)C3)n2)cc1 (centres undefined)	SUMO Mot1 rescue 508 | Mot1 SUMO dose inactive
Cc1cccc(C(=O)NC(=S)NNC(=O)c2ccccc2Cl)c1	none
O=C(NN=Cc1cc(Br)ccc1O)c1ccncc1	none (no result: Efflux pump inh, ARNT TACC3 PPI, SUMO Mot1 rescue, cardiac RTF act, Cardiac RTF inh)
CCN(CC)S(=O)(=O)c1ccc(S(=O)(=O)N2CCC(C(=O)NC3CCN(Cc4ccccc4)CC3)CC2)cc1	SUMO Mot1 rescue 634 | Mot1 SUMO dose inactive
O=C(OCCCN=C1NS(=O)(=O)c2ccccc21)c1cccs1	SUMO Mot1 rescue 579 | Mot1 SUMO dose inactive
COc1cccc(/C=C/C(=O)OCC(=O)Nc2ccc(Cl)cn2)c1	SUMO Mot1 rescue 760 (no result: UCH37 DUB inh) | Mot1 SUMO dose inactive
CN(C)c1ccc2nc3ccc(=[N+](C)C)cc-3sc2c1	SUMO Mot1 rescue 557 (no result: ARNT TACC3 PPI) | Mot1 SUMO dose inactive
O=C(Nc1nnc2n1CCS2)c1ccco1	ARNT TACC3 PPI 45 (no result: UCH37 DUB inh)
COc1ccc(S(=O)(=O)N2CCN(c3ccc(F)cc3)CC2)cc1C(=O)N1CCOCC1	SUMO Mot1 rescue 432 | Mot1 SUMO dose inactive
CC(=O)c1cccc(NC(=O)CNC(=O)c2sc3ccccc3c2Cl)c1	SUMO Mot1 rescue 664 | Mot1 SUMO dose inactive
O=[N+]([O-])c1ccc(C=NNc2ncc(-c3ccccc3)cn2)cc1	none (no result: Efflux pump inh, ARNT TACC3 PPI, SUMO Mot1 rescue, cardiac RTF act, Cardiac RTF inh)
CC(=O)Nc1ccc(S(=O)(=O)N(C)CC(=O)Nc2ccc(Br)cc2F)cc1	SUMO Mot1 rescue 513 | Mot1 SUMO dose inactive
CCOc1ccccc1CN1CCN(Cc2ccon2)CC1CCO (centres undefined)	SUMO Mot1 rescue 817 | Mot1 SUMO dose inactive
Cc1c(NP(=O)(c2ccc(Br)cc2)c2ccc(Br)cc2)c(=O)n(-c2ccccc2)n1C	SUMO Mot1 rescue 381 | Mot1 SUMO dose inactive
Nc1nc2ccc(C(=O)NC3CCCCC3)cc2s1	none
Cc1ccccc1C(=O)NNC(=O)/C=C\C(=O)O	SUMO Mot1 rescue 792 | Mot1 SUMO dose inactive
CN(C)CC/C=C1/c2ccccc2COc2ccccc21	none (no result: UCH37 DUB inh, ARNT TACC3 PPI, cardiac RTF act, Cardiac RTF inh)
Cc1ccc(S(=O)(=O)N[C@@H](Cc2ccccc2)C(=O)CCl)cc1	SUMO Mot1 rescue 608 (no result: UCH37 DUB inh) | Mot1 SUMO dose inactive
COc1cccc(-c2csc(N3CCN(CC(=O)NNC(=O)c4ccc(Br)cc4)CC3)n2)c1	none
COc1ccc(C(=O)NN=C2SCC(=O)N2Cc2ccc3c(c2)OCO3)cc1OC	none (no result: Efflux pump inh, ARNT TACC3 PPI, SUMO Mot1 rescue, cardiac RTF act, Cardiac RTF inh)
Cc1ccc(C)c(NC(=O)CCC(=O)NN=Cc2cccnc2)c1	none (no result: Efflux pump inh, ARNT TACC3 PPI, SUMO Mot1 rescue, cardiac RTF act, Cardiac RTF inh)
CC(=NNC(=O)c1nnn(-c2nonc2N)c1COc1ccccc1)c1ccccc1Cl	none (no result: Efflux pump inh, ARNT TACC3 PPI, SUMO Mot1 rescue, cardiac RTF act, Cardiac RTF inh)
O=c1[nH][nH]c(C(F)(F)F)c1C=NCc1cccs1	SUMO Mot1 rescue active | Mot1 SUMO dose inactive
COc1cc(NC(C)=O)c2ncccc2c1NC(C)=O	none
CCCOc1ccc(-c2c(C(=O)NN=Cc3ccccc3OCC)nnn2-c2nonc2N)cc1	none (no result: Efflux pump inh, ARNT TACC3 PPI, SUMO Mot1 rescue, cardiac RTF act, Cardiac RTF inh)
CC1CCc2c(sc(N=Cc3cccnc3)c2C(N)=O)C1 (centres undefined)	none (no result: Efflux pump inh, ARNT TACC3 PPI, SUMO Mot1 rescue, cardiac RTF act, Cardiac RTF inh)
Cc1cc(C)c[n+](-c2nc3ccccc3nc2[N-]S(=O)(=O)c2ccc(Br)s2)c1	SUMO Mot1 rescue 379 (no result: ARNT TACC3 PPI) | Mot1 SUMO dose inactive
COc1ccc(C(=O)Oc2cccc(C=NNC(N)=S)c2)cc1	none (no result: Efflux pump inh, ARNT TACC3 PPI, SUMO Mot1 rescue, cardiac RTF act, Cardiac RTF inh)

High-throughput results deposited in PubChem by several laboratories.
